Rows were chosen to be rich in hits. Some 1.8% of all compounds tested hit in one or more screens of this group.
TDP2 absorb: blocks human TDP2 phosphodiesterase activity. O95551. recombinant TDP2, T5PNP hydrolysis, p-nitrophenol absorbance 415 nm. inhibition, % at 12.8 µM. 370,000 compounds, 0.34% hits;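 active = inhibition above the mean of all tested compounds plus 3 SD, set per campaign, cut at about 25% in these data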;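 also: 0% = DMSO with enzyme and 100% = buffer with substrate but no TDP2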
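System – recombinant human TDP2 · Quantity – TDP2 enzyme at 120 nM final · Doses – single concentration, 12.8 µM nominal, with 1% DMSO · Incubation – 2 h at 37 °C · Measured by – epi absorbance of p-nitrophenol freed from T5PNP by hydrolysis · Read-out – % inhibition relative to enzyme-containing and enzyme-free wells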
MBD2 DNA inh: inhibitors of human MBD2 binding to methylated oligonucleotide; Q9UBB5; TR-FRET; inhibition, % at 4.4 µM; 370,000 compounds, 0.31% hits; AID 686964; in the data active = inhibition above about 13%
Target sequence (Q9UBB5 whole entry, looked up): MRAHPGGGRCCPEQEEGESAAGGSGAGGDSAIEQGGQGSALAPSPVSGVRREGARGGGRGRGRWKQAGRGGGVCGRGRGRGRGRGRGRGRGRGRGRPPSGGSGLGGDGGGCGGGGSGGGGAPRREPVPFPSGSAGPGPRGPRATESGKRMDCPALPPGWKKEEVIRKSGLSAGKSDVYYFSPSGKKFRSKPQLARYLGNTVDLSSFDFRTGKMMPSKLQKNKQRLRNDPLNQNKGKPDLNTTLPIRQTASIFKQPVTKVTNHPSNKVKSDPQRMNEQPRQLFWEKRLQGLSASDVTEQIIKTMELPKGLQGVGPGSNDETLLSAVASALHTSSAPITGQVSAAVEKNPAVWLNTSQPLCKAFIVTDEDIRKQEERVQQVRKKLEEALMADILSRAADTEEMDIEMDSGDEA
UHRF1 binding: human UHRF1 methylated DNA binding inhibitors; Q96T88; 370,000 compounds, 0.75% hits; UHRF1 binding to methylated oligo, TR-FRET; inhibition, % at 4.4 µM; in the data active = inhibition above about 21%;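 also: UHRF1 SRA domain binding a hemimethylated CpG hairpin DNA probe; 0% = median of test compound wells and 100% = reference inhibitor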
core dimer inh: HCV core protein dimerization inhibition. 300,000 compounds, 0.33% hits. TR-FRET GST/Flag-core106 dimerization, 1536-well. inhibition, % at 5 µM. AID 1899;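 active = inhibition above the mean of all tested compounds plus 3 SD, set per screening campaign, cut at about 45% in these data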
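Material: Tagged HCV core106 pair (GST and Flag) | Amount: GST-core106 13.5 nM, Flag-core106 17 nM | Medium: KF-containing HEPES buffer, pH 7.45, DTT, CHAPS, BSA | Reagent: Eu donor and XL665 acceptor anti-tag antibodies | Schedule: 4 h at 22.5 °C | Technique: Time-resolved FRET, ex 340 nm, em 617 and 671 nm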
LEDGF integ inh: blocks HIV-1 LEDGF/p75-dependent DNA integration; TR-FRET IN-LEDGF/p75 DNA integration, Eu/Cy5; inhibition, % at 3.7 µM; 370,000 compounds, 0.64% hits; AID 743269;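 active = inhibition above the screen-wide mean plus 3 SD, cut at about 13% in these data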;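 also: signal is the Cy5 over europium emission ratio at 671 and 618 nm; 0% = plate median of compound wells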
TDP2 inh conf: human TDP2 inhibition, confirmation. shares compounds with TDP2 absorb. recombinant human TDP2, absorbance read-out. inhibition, % at 12.8 µM. 1,100 compounds, 22% hits. AID 743263; in the data active = inhibition above about 25%;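 also: 0% = vehicle with enzyme and 100% = no enzyme buffer only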
The depositor's hits bear a star; . = no result given.

SMILES	TDP2 absorb	MBD2 DNA inh	UHRF1 binding	core dimer inh	LEDGF integ inh	TDP2 inh conf
COc1ccccc1C(=O)Nc1nc(C)cc(C)n1	25*	3	1	2	-3	1
Cc1ccc(NC2=C/C(=N/S(=O)(=O)c3cccs3)c3ccccc3C2=O)cc1C	-1	1	-3	-13	5	.
COC(=O)[C@]12C[C@H](CC(=O)NCc3ccccc3)C(=O)N(Cc3cccc4ccccc34)C1=C[C@H](COCc1ccccc1)O[C@@H]2C	0	-2	3	.	2	.
Cc1cc(OCc2cn(CC(=O)c3ccc(O)cc3)nn2)ccc1[N+](=O)[O-]	2	2	14	.	-3	.
COc1ccc(CNCCCC(=O)Nc2c(Cl)ccc(C)c2Cl)cc1OC	29*	2	-1	-11	3	8
CN1CCN(CCOCCOc2ccc(Br)cc2Cl)CC1	29*	2	1	3	0	8
Cc1ccccc1C(OCC(O)CN1CCN(CCO)CC1)c1ccccc1 (configuration not stated)	27*	-2	1	7	1	7
Cc1nn(-c2ccccc2)c2c1C(c1ccccc1)C(C#N)=C(N)O2 (configuration not stated)	40*	-9	5	-10	8	11
COC(=O)[C@]12C[C@H](CC(=O)N3CCCCC3)C(=O)N(Cc3ccccc3)C1=C[C@H](C(C)(C)C)O[C@@H]2C	9	3	0	.	-1	.
O=C(CCn1c(=O)oc2ccc(Cl)cc21)N1CCN(c2ccccc2)CC1	25*	-3	-1	0	-1	-1
CC(C)c1ccc(NC(=O)/C(C#N)=C/c2ccncc2)cc1	24*	2	0	4	1	5
O=C(c1nc2ccccn2c1CNCCCn1cccn1)N1CCCC1	28*	7	24*	1	2	-8
Nc1c(C(=O)OCC(=O)NCc2ccccc2)[nH]c(=O)[nH]c1=O	49*	0	-8	-3	-1	-3
CCN1CCN(C2=C(NS(=O)(=O)c3ccc(C)cc3)C(=O)c3ccccc3C2=O)CC1	25*	-19	-13	-22	5	13
COCCn1cnc2c1c(=O)n(CC(=O)NC(=O)NC(C)(C)C)c(=O)n2Cc1ccccc1	39*	-7	-3	.	-1	2
O=C(Nc1ccccc1Br)c1ccc2nccnc2c1	12	-5	-6	-3	5	.
CC(CCN1CCC(C(O)(c2ccccc2)c2ccccc2)CC1)Oc1cccc(C(F)(F)F)c1 (configuration not stated)	3	-4	-1	.	-3	.
CCCCC(Sc1nc(N)c(NC(=O)c2ccco2)c(=O)[nH]1)C(=O)O (configuration not stated)	26*	-3	0	-11	2	2
COc1ccc(C2C(C#N)=C(N)Oc3c2c(-c2ccccc2)nn3-c2ccccc2)c(OC)c1OC (configuration not stated)	68*	-8	3	-4	12	7
COC(=O)[C@]12C[C@H](CC(=O)NCCCN3CCCC3=O)C(=O)N(Cc3cccc4ccccc34)C1=C[C@H](C(C)(C)C)O[C@@H]2C	-3	-1	1	.	-2	.
NC(=O)NCCC1=CCCCC1	10	-6	-2	-3	-2	.
N#Cc1c(-c2ccco2)ccn(Cc2ccc(F)cc2)c1=O	-1	-3	0	0	5	.
O=C(Cn1cnc2cc([N+](=O)[O-])ccc2c1=O)N(Cc1ccccc1)C1CCS(=O)(=O)C1 (configuration not stated)	7	1	1	0	2	.
O=C(Nc1ccc(Oc2cccc(C(F)(F)F)c2)nc1)c1ccccc1	3	1	0	2	-3	.
O=C(O)COc1ccccc1/C=C1\C(=O)Nc2ccc(Br)cc21	29*	-6	0	0	-2	14
SMILES	TDP2 absorb	MBD2 DNA inh	UHRF1 binding	core dimer inh	LEDGF integ inh	TDP2 inh conf
CC(NCc1ccco1)C(=O)N1CCN(c2ccc(F)cc2)CC1 (configuration not stated)	-4	1	2	.	1	.
COC(=O)c1ccc(OCC(O)CNCC(c2ccc(OC)cc2)N(C)C)c(OC)c1 (configuration not stated)	26*	0	1	-1	3	13
COc1ccccc1/C=C/C(=O)OCC(=O)Nc1ccc(Cl)cn1	29*	-2	-4	-3	4	-1
COC(=O)C[C@H]1CC[C@@H]2[C@@H](COc3ccc(NC(=O)Nc4ccccc4OC)cc3C(=O)N2C)O1	16	-4	-3	.	-2	.
CC1=NN(c2ccccc2)C(=O)C1C(=O)C(=O)Nc1ccc(F)cc1 (configuration not stated)	32*	-4	3	-1	1	7
N/C(=N\N=C\c1ccc(Br)o1)c1nonc1N	30*	3	-5	1	-2	-1
Cc1cc(-c2ccccc2)nc2oc(C(=O)NN)c(N)c12	30*	-2	-9	2	-2	6
COc1ccc2[nH]c3c(c2c1)CCN[C@]31C(=O)N(Cc2cn(Cc3ccccc3)nn2)c2ccc(F)cc21	0	12	18	.	2	.
CCCN1CCN(CCCNC(=O)Cn2nc(C)n3c(cc4cc(OC)ccc43)c2=O)CC1	27*	1	-8	-16	0	-5
Cc1cc(C)c(-c2csc(NC(=O)C3=COCCO3)n2)cc1C	-1	0	0	1	5	.
C=CCn1c(NS(=O)(=O)c2ccccc2)c(S(=O)(=O)c2ccc(C)cc2)c2nc3ccccc3nc21	37*	-1	3	19	5	39*
S=C(Nc1ccccc1)OC1CCC12CCC(c1ccccc1)CC2 (configuration not stated)	3	0	0	.	-4	.
O=C1NC(=O)/C(=C/c2ccc(-c3cc(C(=O)O)ccc3Cl)o2)S1	32*	1	11	-3	7	16
c1nc(NCC2CCOC2)c2cc(-c3ccc4c(c3)OCO4)ccc2n1 (configuration not stated)	-1	-4	0	.	1	.
CC(=O)C1(C(=O)NC2CCCC2)CC(c2ccccc2C(F)(F)F)=NO1 (configuration not stated)	3	0	-2	.	-1	.
CC(C)CN(C(=O)CCc1ccccc1Cl)c1c(N)n(Cc2ccccc2)c(=O)[nH]c1=O	27*	1	-2	1	1	-5
C=C(C)C(=O)Nc1cccc(C2=NOC3(C2)C[C@@H](C(N)=O)N(C(=O)c2ccc(Cl)cc2)C3)c1 (some centres not stated)	.	.	.	-200	.	.
CCOc1ccc(CCNC(=O)C2CC(=O)N(CCc3ccc(OC)c(OC)c3)C2)cc1OCC (configuration not stated)	25*	1	0	-1	1	2

Screening data from PubChem BioAssay.
